The species entered for assay [1] is Rattus norvegicus. Description: Inhibition of rat intestinal alpha-glucosidase activity at 50 ug. A digest of the protocol: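 Rat intestinal α-glucosidase assayed in vitro. Compound added as 50 µg from a 5 mg/mL DMSO stock. Percent inhibition run in triplicate and given as mean SD.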
Assay [2] is described as follows: Inhibition of rat intestinal alpha-glucosidase activity.
Assay [3] relates to Rattus norvegicus. Briefly: Antihyperglycemic activity in Wistar rat assessed as reduction in postprandial blood glucose rise at 100 mg/kg, po by carbohydrate tolerance test. Format: functional, organism-based. The arrangement: dose 100 mg/kg. A digest of the protocol:
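Rats housed at 22 °C under a 12 h light-dark cycle, six per group, then fasted overnight. Basal plasma glucose was measured by glucose oxidase on retro-orbital EDTA blood. Compounds were suspended in normal saline and given orally at 100 mg/kg; controls received saline only. Delta-glycemia was read at 30–120 min, shown as mean SD and compared by ANOVA with Bonferroni.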

SMILES strings stand for the structures. The source made the active and inactive calls. No cut-off for these calls is given here.

A word on the inhibition: it is the drop in the measured response relative to a control, in per cent. A higher inhibition goes with a strong effect. Broadly, the IC50 is the concentration that gives 50% inhibition.

For `CC(=O)NC(CC(=O)c1ccc(Br)cc1)c1ccc(F)cc1` (centres undefined), the inhibition in the assay filed under Rattus norvegicus [1] amounted to 2.7%.

Compound `CC(=O)NC(CC(=O)c1ccccc1)c1ccc([N+](=O)[O-])cc1` (centres undefined) yielded a 50% inhibitory concentration (IC50) in assay [2] of 25.6 µM. The inhibition in the assay listed under Rattus norvegicus [1] was found to be 72.2%.

Turning to `C[C@H]1O[C@H](O[C@H]2[C@H](O)[C@@H](O)[C@@H](O[C@H]3[C@H](O)[C@@H](O)[C@H](O)O[C@@H]3CO)O[C@@H]2CO)[C@H](O)[C@@H](O)[C@@H]1N[C@H]1C=C(CO)[C@@H](O)[C@H](O)[C@H]1O`, the result in the assay on Rattus norvegicus [3] was Active.

`CC(=O)NC(CC(=O)c1ccc(F)cc1)c1ccc(F)cc1` (centres undefined): the inhibition in the assay listed under Rattus norvegicus [1] worked out at 55.1%.

In assay [2], `CC(=O)NC(CC(=O)c1ccc([N+](=O)[O-])cc1)c1ccc(C)cc1` (centres undefined) gave a 50% inhibitory concentration (IC50) of 9.07 µM. This compound also registered an inhibition in the assay filed under Rattus norvegicus [1] of 85%. Further, in the assay on Rattus norvegicus [3], the result was Active.

For `CC(=O)NC(CC(=O)c1ccc(F)cc1)c1ccc(O)cc1` (centres undefined), the IC50 in assay [2] amounted to 72.8 µM. This compound also returned an inhibition in the assay listed under Rattus norvegicus [1] of 60.1%.

`CC(=O)NC(CC(=O)c1ccc(Br)cc1)c1ccc(C)cc1` (centres undefined) yielded an IC50 in assay [2] of 5.53 µM. The compound further yielded an inhibition in the assay listed under Rattus norvegicus [1] of 95.1%. Besides, in the assay with Rattus norvegicus [3], the result was Active.

In the assay filed under Rattus norvegicus [1], `CC(=O)NC(CC(=O)c1ccc([N+](=O)[O-])cc1)c1ccc([N+](=O)[O-])cc1` (centres undefined) yielded an inhibition of 52.7%.

The values above are taken from ChEMBL document CHEMBL1157494, “Reduction in post-prandial hyperglycemic excursion through alpha-glucosidase inhibition by beta-acetamido carbonyl compounds” (Bioorg Med Chem Lett, 2008).
